What was measured:
[1] = Oral bioavailability in mouse at 150 mg/kg; assay type: ADME, organism-based; conditions: in vivo
Mus musculus [2] = experiment: Toxicity in BALB/c mouse assessed as pathological changes in heart at 500 mg/kg, po administered every day for 7 days by hematoxylin-eosin staining method; conditions: in vivo, 168 h
Mus musculus [3] = experiment: Toxicity in BALB/c mouse assessed as pathological changes in liver at 1000 mg/kg, po administered as single dose by hematoxylin-eosin staining method; assay type: organism-based; set-up: dose 1000 mg/kg, route oral; conditions: in vivo
Method in brief: (§1)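 BALB/c mice, 16 in total (8 male, 8 female). DMAMCL was given by gavage as an aqueous solution, either 1000 mg/kg once or 500 mg/kg every day for seven doses. Controls were untreated and water-vehicle mice. Mice were killed 1 week after dosing. Heart, liver, spleen, lung and kidney were fixed in 10% neutral-buffered formalin, paraffin-embedded, cut into 3 μm sections, H&E-stained and examined microscopically for gross morphology.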

[4] = Mean retention time (0 to t) in mouse at 150 mg/kg, po; assay type: ADME, organism-based; set-up: dose 150 mg/kg, route oral; conditions: in vivo
Method in brief: (§2)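 Male Kunming mice (20 2 g), fasted 12 h before dosing with water available, given DMAMCL as an aqueous solution po (n = 5). Blood was drawn from the orbital veins at set times. Plasma DMAMCL and MCL were followed, and parameters came from noncompartmental analysis.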

[5] = Cytotoxicity against human leukemia cells assessed as cell viability at 10 uM after 18 hrs by annexin-V labeling-based flow cytometry
[6] = Antitumor activity against human leukemia stem/progenitor cells xenografted in NOD/SCID mouse assessed as reduction of CD45+CD33+ cells in bone marrow at 100 mg/kg, po qd administered every other day total of seven doses starting from 8 weeks post grafting measured on day 85; assay type: functional; set-up: scale not given: the % may be the effect or the level left
Method in brief: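 NOD/SCID mice, sublethally irradiated (280cGay), received primary AML M5 patient cells via tail vein in PBS 6−10 h later. From 8 weeks after engraftment, aqueous drug was given orally every other day for seven doses. Surviving mice were sacrificed on day 85 post-inoculation, and human CD45⁺CD33⁺ cells in bone marrow were measured by flow cytometry.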

[7] = Cytotoxicity against human leukemia stem/progenitor cells assessed as viable CD34+ cells at 5 uM after 18 hrs by annexin-V labeling-based flow cytometry; assay type: functional, CD34+ cell
Method in brief: (§3)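 Primary leukemia cells from AML patient blood were treated for 18 h in serum-free IMDM, then stained with CD34-APC and CD38-PECy7 for 30 min. After washing in cold PBS, cells were labelled with Annexin-V–FITC/PI for 15 min at room temperature and read by flow cytometry. Viability of total and CD34⁺ cells was normalized to untreated controls (mean, SD).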

Plasma = experiment: Drug metabolism in mouse plasma assessed as release of MCL; assay type: ADME, cell-free
Method in brief: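 A 20 μL aliquot of prodrug solution was added to 980 μL blank mouse plasma and incubated at 37 °C. Prodrug and released parent drug concentrations were measured over time by HPLC (mean, SD, n = 4).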

[8] = Drug degradation in HEPES buffer at pH 7.4 assessed as release of MCL up to 8 hrs; assay type: physicochemical; conditions: pH 7.4, 8 h
Method in brief: (§4)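 A 20 μL aliquot of prodrug solution was added to 980 μL HEPES buffer (pH 7.4, or below 5.0) and incubated at 37 °C. Samples were withdrawn over time, and prodrug and released parent were quantified by HPLC (mean, SD, n = 4).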

Mus musculus [9] = experiment: Toxicity in BALB/c mouse assessed as pathological changes in kidney at 1000 mg/kg, po administered as single dose by hematoxylin-eosin staining method; assay type: organism-based; set-up: dose 1000 mg/kg, route oral; conditions: in vivo
Method in brief: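 BALB/c mice (16 in total, 8 male/8 female) were given aqueous DMAMCL by gavage as a single 1000 mg/kg dose or 500 mg/kg daily for seven doses. Water-only and untreated mice served as controls. One week later, tissues were fixed in 10% neutral-buffered formalin, embedded in paraffin, cut into 3 μm sections, stained with H&E and examined microscopically.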

[10] = Tmax in mouse at 150 mg/kg, po; assay type: ADME, organism-based; set-up: dose 150 mg/kg, route oral; conditions: in vivo; method in brief: as §2
[11] = Cmax in mouse at 100 mg/kg, iv; assay type: ADME, organism-based; set-up: dose 100 mg/kg, route intravenous; conditions: in vivo
Method in brief: (§5)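 Male Kunming mice (20 2 g), fasted 12 h before dosing with water available, given DMAMCL as an aqueous solution iv (n = 5). Blood was drawn from the orbital veins at set times. DMAMCL and MCL in plasma were measured, and parameters were derived by a noncompartmental model.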

Mus musculus [12] = experiment: Toxicity in BALB/c mouse assessed as pathological changes in spleen at 1000 mg/kg, po administered as single dose by hematoxylin-eosin staining method; assay type: organism-based; set-up: dose 1000 mg/kg, route oral; conditions: in vivo; method in brief: as §1
Mus musculus [13] = experiment: Volume of distribution in mouse at 150 mg/kg, po; assay type: ADME, organism-based; set-up: dose 150 mg/kg, route oral; conditions: in vivo
Method in brief: (§6)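 Male Kunming mice (20 2 g) were fasted 12 h with water available. An aqueous solution was dosed po (150 mg/kg) or iv (100 mg/kg), n = 5 per route. Blood was drawn from the orbital veins at set times to measure DMAMCL and released MCL. Parameters come from a noncompartmental model and are given as mean with SD.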

[14] = Antitumor activity against human leukemia stem/progenitor cells xenografted in NOD/SCID mouse assessed as survival time at 100 mg/kg, po qd administered every other day total of seven doses starting from 8 weeks post grafting (reference value: 43 days); assay type: functional
Method in brief: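 NOD/SCID mice were sublethally irradiated (280cGay), then 6−10 h later given primary AML M5 patient cells via tail vein in PBS. From 8 weeks postinoculation, aqueous solution was given orally at 100 mg/kg every other day for seven doses. Survival was followed, Kaplan−Meier, n = 6 per treated group and n = 7 untreated controls. Survivors at day 85 had bone marrow analysed for human CD45⁺CD33⁺ cells.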

[15] = Antitumor activity against mixed-lineage human leukemia cells xenografted in NOD/SCID mouse assessed as inhibition of cancer cell engrafting at 100 mg/kg, po qd administered every other day total of seven doses starting from 8 weeks post grafting measured on day 35; assay type: functional
[16] = Drug degradation in HEPES buffer at pH <5 assessed as release of MCL; assay type: physicochemical; method in brief: as §4
[17] = Volume of distribution in mouse at 100 mg/kg, iv; assay type: ADME, organism-based; set-up: dose 100 mg/kg, route intravenous; conditions: in vivo; method in brief: as §6
Mus musculus [18] = experiment: Toxicity in BALB/c mouse assessed as pathological changes in spleen at 500 mg/kg, po administered every day for 7 days by hematoxylin-eosin staining method; conditions: in vivo, 168 h
[19] = AUC (0 to t) in mouse at 100 mg/kg, iv; assay type: ADME, organism-based; set-up: dose 100 mg/kg, route intravenous; conditions: plasma; method in brief: as §5
[20] = AUC (0 to infinity) in mouse at 150 mg/kg, po; assay type: ADME, organism-based; set-up: dose 150 mg/kg, route oral, time infinity; conditions: plasma; method in brief: as §2
HL-60 = experiment: Cytotoxicity against human HL60 cells after 18 hrs by annexin-V labeling-based flow cytometry; assay type: functional, cell-based; conditions: HL-60, 18 h
[21] = Mean retention time (0 to infinity) in mouse at 150 mg/kg, po; assay type: ADME, organism-based; set-up: dose 150 mg/kg, route oral; conditions: in vivo; method in brief: as §2
[22] = Mean retention time (0 to t) in mouse at 100 mg/kg, iv; assay type: ADME, organism-based; set-up: dose 100 mg/kg, route intravenous; conditions: in vivo; method in brief: as §5
[23] = Cytotoxicity against human leukemia stem/progenitor cells assessed as cell viability at 5 uM after 18 hrs by annexin-V labeling-based flow cytometry; assay type: functional; conditions: in the assay text read “leukemia cells” for “leukemia stem/progenitor cells”, read-out: Activity; method in brief: as §3

Structure (SMILES): CC1=C2CC[C@@](C)(O)[C@@H]2[C@H]2OC(=O)[C@@H](CN(C)C)[C@@H]2CC1.Cl [DIMETHYLAMINOMICHELIOLIDE HYDROCHLORIDE]
- bioavailability [1]: 75%
- Activity (Mus musculus [2]): Non-toxic
- Activity (Mus musculus [3]): Non-toxic
- MRT last [4]: 8.85 h
- viability at 10 µM [5]: 64.9%
- Activity [6]: 0.005%
- Activity [7]: 72.9%
- Drug metabolism (Plasma): Active
- Drug degradation [8]: Active
- Activity (Mus musculus [9]): Non-toxic
- Tmax [10]: 0.19 h
- Cmax [11]: 92.9 µg/mL
- Activity (Mus musculus [12]): Non-toxic
- Vd (Mus musculus [13]): 47.38 L/kg
- Survival [14]: 63 days
- inhibition in vivo at 100 mg/kg [15]: 98.6%
- Drug degradation [16]: Not Active
- Vd [17]: 88.2 L/kg
- Activity (Mus musculus [18]): Non-toxic
- AUC(0-t) [19]: 43900 ng·h/mL
- AUC(0-inf) [20]: 50300 ng·h/mL
- IC50 (HL-60): 17.2 µM
- MRT inf [21]: 9.85 h
- MRT last [22]: 1.51 h
- viability at 5 µM [23]: 77.6%

From ChEMBL document CHEMBL2202986, “Guaianolide sesquiterpene lactones, a source to discover agents that selectively inhibit acute myelogenous leukemia stem and progenitor cells” (J Med Chem, 2012)
